In brackets after ≈: the same amount, converted by molar mass. Activity calls are given as the source filed them. The calls are words filed in the database; no cut-off is given here.

Series [1] relates to Mus musculus. As to the kind of experiment: Antioxidant activity in carrageenan-stimulated ICR mouse assessed as increase in SOD activity at 4 mg/kg, ip measured after 5 hrs. It counts as functional. The note with it: route intraperitoneal. The method, boiled down:
(§1)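 Male ICR mice (n = 6 per group) received the drug 30 min before intraplantar carrageenan, and paw tissue was taken at the 5th hr. Total SOD was measured by inhibition of cytochrome c reduction, CAT by Aebi's method, and cytosolic GPx by Paglia–Valentine. Activities are in U/mg protein, given as mean ± SEM.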

Series [2] deals with MAP kinase p38 (Mus musculus) (UniProt P47811+O08911+Q9WUI1+Q9Z1B7). Description: Inhibition of p38 phosphorylation in LPS-stimulated mouse RAW264.7 cells at 5 to 20 uM after 30 mins by Western blot analysis. In kind it is cell-based. Put shortly: (§2)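 RAW 264.7 cells were pretreated with test agent, then stimulated with LPS for 30 min. Phospho-ERK, phospho-JNK and phospho-p38 were assessed by Western blot: RIPA lysates, 30 µg protein, SDS-PAGE, PVDF, primary antibody overnight at 4 °C, HRP secondary and ECL detection.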
(In general: In western blotting, separated proteins are transferred to a membrane and probed.)

The test system of series [3] is RAW264.7. As to the kind of experiment: Antiinflammatory activity in mouse RAW264.7 cells assessed as inhibition of LPS-induced TNFalpha production at 10 uM administered 1 hr before LPS challenge measured after 24 hrs by ELISA.
In series [4] the test system is Mus musculus. Description: Antioxidant activity in carrageenan-stimulated ICR mouse assessed as increase in SOD activity at 2 mg/kg, ip measured after 5 hrs. The settings on record: route intraperitoneal. In kind it is functional. The method, boiled down: as §1
Series [5] concerns RAW264.7. As to the kind of experiment: Antiinflammatory activity in mouse RAW264.7 cells assessed as inhibition of LPS-induced TNFalpha production at 20 uM administered 1 hr before LPS challenge measured after 24 hrs by ELISA. (In general: An ELISA detects its analyte on a solid surface through an enzyme-linked reagent.)
Series [6] concerns Mus musculus. As to the kind of experiment: Antioxidant activity in carrageenan-stimulated ICR mouse assessed as increase in GPx activity at 2 mg/kg, ip measured after 5 hrs. The settings on record: route intraperitoneal. In kind it is functional. The method, boiled down: as §1
Series [7] deals with Mus musculus. Description: Antiinflammatory activity in carrageenan-stimulated ICR mouse assessed as effect on shape of collagen fiber at 8 mg/kg, ip measured after 5 hrs. It counts as functional, organism-based. On the set-up: dose 8 mg/kg. The method, boiled down:
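Male ICR mice were dosed 30 min before intraplantar carrageenan, and paw biopsies were taken 5 h later. Tissue was fixed in Dietric solution for 1 week at room temperature, dehydrated in graded ethanol and paraffin-embedded. 7-thickness sections were stained with hematoxylin–eosin or Van Gieson and examined by light microscopy.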

A short description of series [8]: Antioxidant activity in human neutrophils assessed as inhibition of fMLP/CB-induced superoxide anion generation. The note with it: Neutrophil. It counts as functional, cell-based.
Series [9] has as its system Mus musculus. As to the kind of experiment: Down regulation of iNOS protein expression in carrageenan-stimulated ICR mouse at 8 mg/kg, ip measured after 5 hrs by Western blot analysis. In kind it is functional. The note with it: route intraperitoneal. Put shortly:
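Male ICR mice (18–25 g, n = 6 per group) received intraplantar carrageenan. Paw tissue was taken 5 h after carrageenan. Lysates were made in RIPA buffer and 30 µg protein run on SDS-PAGE/PVDF immunoblot with ECL detection. Band intensities were quantified relative to the carrageenan-alone group across three independent experiments.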

Series [10] in a line: Antiinflammatory activity in human neutrophils assessed as inhibition of fMLP/CB-induced elastase release. The note with it: Neutrophil. It counts as functional, cell-based.
Series [11] concerns Mus musculus. Description: Antiinflammatory activity in ICR mouse assessed as decrease in carrageenan-induced serum TNFalpha level at 8 mg/kg, ip. In kind it is functional, organism-based. On the set-up: dose 8 mg/kg. Put shortly:
(§3)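 Male ICR mice (18–25 g, n = 6 per group). Carrageenan was injected intraplantar into the paw, with drug given 30 min beforehand. Serum was collected at the 5th hr. Nitrite was measured colorimetrically by Griess reaction, and TNF-α by commercial ELISA. Data are mean ± SEM.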

In series [12] the target is Mitogen-activated protein kinase 1 and 3 (ERK2 and ERK1) (Mus musculus) (UniProt P63085+Q63844). Description: Inhibition of Erk1/2 phosphorylation in LPS-stimulated mouse RAW264.7 cells at 5 to 20 uM after 30 mins by Western blot analysis. In kind it is cell-based. Put shortly:
as §2

For series [13], the system named is RAW264.7. As to the kind of experiment: Cytotoxicity against mouse RAW264.7 cells after 24 hrs by MTT assay. It counts as cell-based. The note with it: raw264.7, 24 h. The method, boiled down:
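RAW 264.7 cells (2 × 10⁵, DMEM + 10% FBS, grown 1 day to near confluence) exposed to test agent with 100 ng/mL LPS for 24 h. After two DPBS washes, 0.5 mg/mL MTT was added for 2 h at 37 °C. Formazan was dissolved in DMSO for 30 min and absorbance read at 570 nm.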
(In general: Formazan colour is commonly taken as a measure of viable cells.)

Series [14] deals with Mus musculus. Description: Antiinflammatory activity in ICR mouse assessed as decrease in carrageenan-induced MDA level at 8 mg/kg, ip measured after 5 hrs. It counts as functional, organism-based. On the set-up: dose 8 mg/kg. Put shortly:
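Male ICR mice (n = 6 per group) were dosed 30 min before intraplantar carrageenan. MDA in the edematous paw tissue was determined at the 5th hr after carrageenan.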

Series [15] concerns Mus musculus. Description: Antioxidant activity in carrageenan-stimulated ICR mouse assessed as increase in SOD activity at 8 mg/kg, ip measured after 5 hrs. In kind it is functional. The settings on record: route intraperitoneal. The method, boiled down: as §1
Series [16] relates to RAW264.7. Description: Inhibition of JNK phosphorylation in LPS-stimulated mouse RAW264.7 cells at 5 to 20 uM after 30 mins by Western blot analysis. In kind it is cell-based. The method, boiled down:
as §2

In series [17] the test system is Mus musculus. As to the kind of experiment: Antiinflammatory activity in ICR mouse assessed as decrease in carrageenan-induced serum TNFalpha level at 2 mg/kg, ip. It counts as functional, organism-based. On the set-up: dose 2 mg/kg. Put shortly:
as §3

The subject of series [18] is RAW264.7. As to the kind of experiment: Antiinflammatory activity in mouse RAW264.7 cells assessed as inhibition of LPS-induced TNFalpha production at 5 uM administered 1 hr before LPS challenge measured after 24 hrs by ELISA.
Series [19] relates to Mus musculus. Description: Antiinflammatory activity in ICR mouse assessed as decrease in carrageenan-induced serum NO level at 8 mg/kg, ip measured after 5 hrs. It counts as functional, organism-based. On the set-up: dose 8 mg/kg. Put shortly: as §3
Series [20] deals with Mus musculus. As to the kind of experiment: Antiinflammatory activity in ICR mouse assessed as decrease in carrageenan-induced serum TNFalpha level at 4 mg/kg, ip. It counts as functional, organism-based. On the set-up: dose 4 mg/kg. Put shortly:
as §3

Chain of Mitogen-activated protein kinase 1 and 3 (ERK2 and ERK1) (Mus musculus) (P63085 whole entry, looked up): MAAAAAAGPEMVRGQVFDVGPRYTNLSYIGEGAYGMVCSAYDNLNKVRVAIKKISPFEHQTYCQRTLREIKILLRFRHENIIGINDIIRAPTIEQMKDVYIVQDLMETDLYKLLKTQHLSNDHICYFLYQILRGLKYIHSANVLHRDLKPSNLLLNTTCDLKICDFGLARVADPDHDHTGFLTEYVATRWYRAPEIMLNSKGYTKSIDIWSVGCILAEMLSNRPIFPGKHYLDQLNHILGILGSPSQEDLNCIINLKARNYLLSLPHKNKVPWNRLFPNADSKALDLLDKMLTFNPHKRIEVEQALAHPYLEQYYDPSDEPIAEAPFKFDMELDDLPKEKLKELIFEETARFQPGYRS
Chain of Mitogen-activated protein kinase 1 and 3 (ERK2 and ERK1) (Mus musculus) (Q63844 whole entry, looked up): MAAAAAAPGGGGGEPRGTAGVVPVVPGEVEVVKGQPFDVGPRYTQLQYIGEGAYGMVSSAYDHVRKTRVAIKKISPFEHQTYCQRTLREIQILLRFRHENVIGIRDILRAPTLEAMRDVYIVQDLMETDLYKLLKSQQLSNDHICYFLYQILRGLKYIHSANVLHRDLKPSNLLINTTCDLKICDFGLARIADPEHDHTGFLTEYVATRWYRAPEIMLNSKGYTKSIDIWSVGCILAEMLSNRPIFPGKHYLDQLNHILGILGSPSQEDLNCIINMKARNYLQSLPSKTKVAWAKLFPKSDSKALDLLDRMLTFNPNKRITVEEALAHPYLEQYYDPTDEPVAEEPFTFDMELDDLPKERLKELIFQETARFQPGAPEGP

Regarding `COc1cc(CCCc2c(OC)cc(O)c(OC)c2OC)ccc1O` [VISCOLIN], the Activity in the series with Mus musculus [1] is reported as 3.46 U/mg; with Mus musculus [4] it was 2.45 U/mg; with Mus musculus [6], 8.64 U/mg; in the series with Mus musculus [9], 63.6%; in the series on RAW264.7 [13] it was “Non-toxic”; in the series with Mus musculus [15] it was 4.08 U/mg. The inhibition result (in [2]; with RAW264.7 [16]) was “inactive” throughout. Besides, the outcome with RAW264.7 [3], in the series on RAW264.7 [5], in the series on Mus musculus [7], in the series with Mus musculus [11], in the series with Mus musculus [14] and in the series on Mus musculus [17] was Active. The result in the series on RAW264.7 [18], in the series on Mus musculus [19] and with Mus musculus [20] was Active. Besides, the IC50 (usually the concentration needed to halve the response being measured) in series [8] was 0.58 µg/mL (≈ 1.66 µM); in series [10] it was 4.93 µg/mL (≈ 14.2 µM). Besides, the inhibition entry in series [12] was “Active”.

Values taken from ChEMBL document CHEMBL1938286, “A concise synthesis of viscolin, and its anti-inflammatory effects through the suppression of iNOS, COX-2, ERK phosphorylation and proinflammatory cytokines expressions” (Eur J Med Chem, 2012).
